Series [1] deals with T1, Extracellular calcium-sensing receptor (Homo sapiens, UniProt P41180).
T1 sequence (P41180 whole entry): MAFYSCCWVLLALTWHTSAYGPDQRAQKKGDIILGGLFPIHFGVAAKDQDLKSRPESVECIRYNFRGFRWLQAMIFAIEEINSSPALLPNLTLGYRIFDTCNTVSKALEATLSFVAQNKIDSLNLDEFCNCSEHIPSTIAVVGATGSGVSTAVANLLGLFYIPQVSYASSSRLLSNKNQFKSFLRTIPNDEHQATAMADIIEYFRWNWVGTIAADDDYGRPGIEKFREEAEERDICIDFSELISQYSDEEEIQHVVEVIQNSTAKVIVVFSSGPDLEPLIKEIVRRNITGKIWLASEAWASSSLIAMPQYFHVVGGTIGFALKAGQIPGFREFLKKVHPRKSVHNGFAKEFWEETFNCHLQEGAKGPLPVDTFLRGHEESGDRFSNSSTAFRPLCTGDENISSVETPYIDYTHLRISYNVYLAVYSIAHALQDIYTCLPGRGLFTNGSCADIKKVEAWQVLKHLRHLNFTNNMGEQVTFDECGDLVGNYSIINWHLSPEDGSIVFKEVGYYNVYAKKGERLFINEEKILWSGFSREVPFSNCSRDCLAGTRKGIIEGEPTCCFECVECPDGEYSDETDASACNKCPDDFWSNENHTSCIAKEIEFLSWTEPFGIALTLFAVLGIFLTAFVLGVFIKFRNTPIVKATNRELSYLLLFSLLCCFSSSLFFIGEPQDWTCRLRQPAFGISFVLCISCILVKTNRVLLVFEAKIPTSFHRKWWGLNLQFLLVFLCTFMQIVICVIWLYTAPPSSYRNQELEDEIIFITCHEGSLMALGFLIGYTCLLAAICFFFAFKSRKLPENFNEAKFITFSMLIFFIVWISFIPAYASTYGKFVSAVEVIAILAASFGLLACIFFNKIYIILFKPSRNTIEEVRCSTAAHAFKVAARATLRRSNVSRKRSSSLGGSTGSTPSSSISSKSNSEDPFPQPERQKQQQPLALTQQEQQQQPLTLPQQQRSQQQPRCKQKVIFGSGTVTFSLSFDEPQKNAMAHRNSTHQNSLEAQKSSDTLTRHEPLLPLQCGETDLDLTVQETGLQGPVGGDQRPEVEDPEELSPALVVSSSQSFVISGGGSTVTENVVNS
The experiment in a line: Antagonist activity at human CaSR expressed in rat PC12 cells transfected with zif promoter/luciferase by reporter gene assay. In kind it is functional, cell-based, PC-12. The method in brief: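 Human CaSR antagonism measured by luciferase reporter gene assay in PC12h cells transfected with zif promoter/luciferase and hCaSR plasmids. IC50 values are means of two or more experiments.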
(In general: A reporter such as luciferase makes a cellular process visible.)

The subject of series [2] is Rattus norvegicus. Kind of series: Increase of serum PTH (1-34) level in Sprague-Dawley rat at 100 mg/kg, po after 30 and 60 mins by ELISA relative to NPS 2143. The class given is functional. The method in brief: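 Sprague–Dawley rats (n = 5) were dosed orally at 100 mg/kg. Serum PTH 1–34 rise over basal at 30 and 60 min was measured by rat PTH 1–34 ELISA. The rise was scored against a reference calcilytic given at 100 mg/kg po: ++ >80%, + 50–80%, N.E. <50% of the reference increase.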
Background: ELISA stands for enzyme-linked immunosorbent assay.

The subject of series [3] is Rattus norvegicus. Kind of series: Increase of serum PTH (1-34) level in Sprague-Dawley rat at 100 mg/kg, po after 30 and 60 mins by ELISA. The class given is functional. In a few lines:
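Sprague–Dawley rats (n = 5) were dosed orally at 100 mg/kg. Endogenous PTH 1–34 was measured by rat PTH 1–34 ELISA. The value is the increase over basal level at 30 min and 60 min after dosing.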

Series [4] can be described thus: Bioavailability in rat at 10 mg/kg, po. The class given is ADME, organism-based. The conditions noted are these: in vivo.
The subject of series [5] is Rattus norvegicus. The experiment in a line: Increase of plasma PTH (1-84) level in Sprague-Dawley rat at 10 mg/kg, po after 2 hrs by ELISA.
The subject of series [6] is Rattus norvegicus. Kind of series: Increase of plasma PTH (1-84) level in Sprague-Dawley rat at 10 mg/kg, po after 30 mins by ELISA.
A short description of series [7]: Cmax in rat at 10 mg/kg, po. The conditions noted are these: in vivo. In kind it is ADME, organism-based. Further details: dose 10 mg/kg, route oral.
Series [8] in a line: Tmax in rat at 10 mg/kg, po. The class given is ADME, organism-based. Further details: dose 10 mg/kg, route oral. As to conditions: in vivo.
Series [9] in a line: Half life in rat at 10 mg/kg, po. In kind it is ADME, organism-based. Further details: dose 10 mg/kg, route oral. As to conditions: in vivo.
A further series deals with Cytochrome P450 2D6 (Homo sapiens, UniProt P10635). Kind of series: Inhibition of CYP2D6. In kind it is ADME.

SMILES strings stand for the structures. Activity calls are given as the source filed them.

From ChEMBL document CHEMBL1155547, “New aminopropandiol derivatives as orally available and short-acting calcium-sensing receptor antagonists” (Bioorg Med Chem Lett, 2010) come the findings set out here.

Sequence of Cytochrome P450 2D6 (P10635 whole entry): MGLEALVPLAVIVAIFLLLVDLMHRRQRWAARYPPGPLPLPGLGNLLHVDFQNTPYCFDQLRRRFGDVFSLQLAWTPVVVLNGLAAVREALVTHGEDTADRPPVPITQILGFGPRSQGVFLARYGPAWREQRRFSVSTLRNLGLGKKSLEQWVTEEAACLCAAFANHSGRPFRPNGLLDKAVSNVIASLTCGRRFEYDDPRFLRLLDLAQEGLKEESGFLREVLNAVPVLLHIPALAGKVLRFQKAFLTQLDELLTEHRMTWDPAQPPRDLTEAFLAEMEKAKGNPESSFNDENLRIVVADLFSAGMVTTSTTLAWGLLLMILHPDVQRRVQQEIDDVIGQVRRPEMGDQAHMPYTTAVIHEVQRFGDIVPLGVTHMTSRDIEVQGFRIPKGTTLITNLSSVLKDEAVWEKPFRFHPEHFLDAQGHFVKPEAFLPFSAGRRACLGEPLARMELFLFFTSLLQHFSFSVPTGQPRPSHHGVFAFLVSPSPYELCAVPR

Consider `CC(C)(Cc1ccc2ccccc2c1)NC[C@@H](O)COC(=O)c1ccccc1`, for which the IC50 in series [1] was over 30000 nM. In turn, `COc1ccccc1C(OC[C@H](O)CNC(C)(C)Cc1ccc2ccccc2c1)C1CC1` (some centres not stated) returned an Activity with Rattus norvegicus [2] of over 80%.

`CC(C)(Cc1ccc2ccccc2c1)NC[C@@H](O)COc1cccc(Cl)c1C#N` came in with an Activity in the series on Rattus norvegicus [3] of 10 pg/mL. Further, the IC50 in [1] came out at 26 nM. Consider `C=CC(OC[C@H](O)CNC(C)(C)Cc1ccc2ccccc2c1)c1ccccc1` (some centres not stated), for which the IC50 in [1] was 210 nM. On the same count and under the same terms, to `CC(Cc1ccccc1)OC[C@H](O)CNC(C)(C)Cc1ccc2ccccc2c1` (some centres not stated) belongs 440 nM. `CC(OC[C@H](O)CNC(C)(C)Cc1ccc2ccccc2c1)c1ccccc1Cl` (some centres not stated) showed an Activity with Rattus norvegicus [2] of under 50%. In addition, the IC50 in series [1] was found to be 140 nM. For `CC(OC[C@H](O)CNC(C)(C)Cc1ccc2ccccc2c1)c1ccccn1` (some centres not stated), the IC50 in series [1] was determined as 420 nM. In the series on Rattus norvegicus [2], `Cc1ccccc1C(C)OC[C@H](O)CNC(C)(C)Cc1ccc2ccccc2c1` (some centres not stated) showed an Activity of over 80%. Also, in [1], the half-inhibitory concentration (IC50) was found to be 200 nM. In the case of `CC(OC[C@H](O)CNC(C)(C)Cc1ccc2ccccc2c1)c1cccc2ccccc12` (some centres not stated), in series [1], the IC50 was 360 nM. Still for that read-out and setting: the same measure for `Cc1ccccc1[C@@H](OC[C@@H](O)CNC(C)(C)Cc1ccc2ccccc2c1)C1CC1`: 760 nM. In the series on Rattus norvegicus [2], `Cc1ccc(C(C)OC[C@H](O)CNC(C)(C)Cc2ccc3ccccc3c2)cc1` (some centres not stated) came in with an Activity of under 50%. Moreover, the IC50 in series [1] was 140 nM. Turning to `CC(C)(Cc1ccc2ccccc2c1)NC[C@@H](O)COC(c1ccccc1)C1CC1` (some centres not stated), the IC50 in [1] came to 70 nM. `CC(OC[C@H](O)CNC(C)(C)Cc1ccc2ccccc2c1)c1cccc(Cl)c1` (some centres not stated) gave an Activity in the series with Rattus norvegicus [2] of under 50%. Also, the IC50 in series [1] was 220 nM. Take `CC(C)(Cc1ccc2ccccc2c1)NC[C@@H](O)COC(c1ccccc1)C1CCCC1` (some centres not stated): the IC50 in series [1] amounted to 200 nM. Still for that read-out and setting: to `CC(C)(Cc1ccc2ccccc2c1)NC[C@@H](O)COC(c1ccccc1)C1CCC1` (some centres not stated) belongs 74 nM. Still for that read-out and setting: to `CC(C)(Cc1ccc2ccccc2c1)NC[C@@H](O)COC(c1ccccc1)C1CCCCC1` (some centres not stated) belongs 610 nM. In the series on Rattus norvegicus [2], `Cc1ccccc1C(OC[C@H](O)CNC(C)(C)Cc1ccc2ccccc2c1)C1CC1` (some centres not stated) displayed an Activity of over 80%. Also, the IC50 in series [1] worked out at 37 nM. Take `CC(OC[C@H](O)CNC(C)(C)Cc1ccc2ccccc2c1)c1ccccc1` (some centres not stated): the IC50 in [1] was found to be 220 nM.

For `Cc1ccccc1[C@H](OC[C@H](O)CNC(C)(C)Cc1ccc2ccccc2c1)C1CC1`, the bioavailability in [4] came out at 13%. In the series with Rattus norvegicus [5], the result was inactive. Further, the outcome in the series on Rattus norvegicus [6] was Active. Moreover, the peak level in [7] (Cmax) was 300 nM. Moreover, the IC50 in series [1] is 23 nM; against Cytochrome P450 2D6, 500 nM. Also, the Tmax in [8] amounted to 1 h. The same molecule showed a half-life in [9] of 2 h.

Consider `Cc1ccccc1[C@H](OC[C@@H](O)CNC(C)(C)Cc1ccc2ccccc2c1)C1CC1`, for which the IC50 in series [1] was 310 nM.

Regarding `CC(OC[C@H](O)CNC(C)(C)Cc1ccc2ccccc2c1)c1ccc2ccccc2c1` (some centres not stated), the IC50 in series [1] is 550 nM.

For the molecule `CC(CCOC[C@H](O)CNC(C)(C)Cc1ccc2ccccc2c1)c1ccccc1` (some centres not stated), the IC50 in series [1] was 300 nM. `Cc1cccc(C(C)OC[C@H](O)CNC(C)(C)Cc2ccc3ccccc3c2)c1` (some centres not stated) showed an Activity in the series on Rattus norvegicus [2] of 50%. Moreover, the IC50 in [1] amounted to 170 nM. Take `CC(C)(Cc1ccc2ccccc2c1)NC[C@@H](O)COC(C)(C)c1ccccc1`: in series [1], the IC50 was determined as 2240 nM.

As to `CCC(OC[C@H](O)CNC(C)(C)Cc1ccc2ccccc2c1)c1ccccc1` (some centres not stated), the IC50 in series [1] is 92 nM. For `CC(C)(Cc1ccc2ccccc2c1)NC[C@@H](O)COC(c1ccccc1)c1ccccc1`, the IC50 in series [1] worked out at 730 nM.

Consider `CC(C)C(OC[C@H](O)CNC(C)(C)Cc1ccc2ccccc2c1)c1ccccc1` (some centres not stated), for which the IC50 in series [1] was found to be 200 nM. In turn, `CC(OC[C@H](O)CNC(C)(C)Cc1ccc2ccccc2c1)c1ccccc1C#N` (some centres not stated) yielded an Activity in the series on Rattus norvegicus [2] of 50%. Also, in series [1], the IC50 is 160 nM. `Cc1ccccc1[C@@H](OC[C@H](O)CNC(C)(C)Cc1ccc2ccccc2c1)C1CC1`: the IC50 in series [1] was determined as 83 nM. Same read-out and setting: to `CCCCC(OC[C@H](O)CNC(C)(C)Cc1ccc2ccccc2c1)c1ccccc1` (some centres not stated) belongs 170 nM.

Take `CC(COC[C@H](O)CNC(C)(C)Cc1ccc2ccccc2c1)c1ccccc1` (some centres not stated): in [1], the IC50 was 810 nM.

`COc1ccccc1C(C)OC[C@H](O)CNC(C)(C)Cc1ccc2ccccc2c1` (some centres not stated) came in with an Activity in the series with Rattus norvegicus [2] of over 80%. For the same molecule, in [1], the IC50 turned out to be 120 nM. As for `CC(C)(Cc1ccc2ccccc2c1)NC[C@@H](O)COC(c1ccccc1)C(C)(C)C` (some centres not stated), the IC50 in series [1] amounted to 570 nM.

In the case of `CCCC(OC[C@H](O)CNC(C)(C)Cc1ccc2ccccc2c1)c1ccccc1` (some centres not stated), the IC50 in [1] was determined as 150 nM. In the case of `CC(OC[C@H](O)CNC(C)(C)Cc1ccc2ccccc2c1)c1ccccc1[N+](=O)[O-]` (some centres not stated), the Activity in the series on Rattus norvegicus [2] was under 50%. For the same molecule, the IC50 in series [1] is 540 nM.

The IC50 is the concentration that gives 50% inhibition. A word on the bioavailability: it is dose-corrected exposure relative to a reference, in per cent. High values mean much systemic uptake, low ones little systemic uptake. For orientation: Cmax means the highest concentration seen after dosing. For orientation: Tmax means the time from dosing to the highest level. As usually defined, the half-life is the time needed for the level to fall by half in the phase considered. Low values mean rapid decline, high ones slow decline.
